Screens as filed in PubChem BioAssay.
TbMetRS inhib: blocks T. brucei methionyl-tRNA synthetase activity; purified T. brucei MetRS, ATP depletion, Kinase-Glo luminescence; inhibition, % at 11.9 µM; actives 0.4% (n = 360,000); AID 624268;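 active means inhibition above a per-plate cutoff of the control wells' mean inhibition plus 3 SD, cut at about 5.5% in these data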
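System: purified T. brucei MetRS enzyme / Detection: Kinase-Glo luciferase luminescence reporting remaining unconsumed ATP / Medium: HEPES buffer with MgCl2, KCl, DTT, spermine, BSA, pyrophosphatase / Replication: singlicate, one well per compound / Evaluation: percent inhibition relative to median high and low control wells / Schedule: 2 h aminoacylation at 25 °C after 15 min preincubation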
TAG inh: inhibitors of triacylglycerol accumulation | actives 0.66% (n = 230,000) | AID 651582 | H9c2 cells, Nile Red lipid (TAG) fluorescence; cells loaded with 200 µM oleic acid | inhibition, % at 12.5 µM;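 active means pattern-corrected inhibition of lipid staining of at least 50% with the nuclear-stain viability signal not falling by more than 50%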
NTR1 agonist: agonists of human neurotensin receptor NTR1. NTR1-U2OS beta-arrestin-GFP spot imaging, agonist mode. activation, % at 20 µM. actives 0.17% (n = 330,000);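 active means activation at or above 40% of the spot to cytoplasm intensity ratio, with at least 20 cells analyzed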
Target sequence (P30989 whole entry, looked up): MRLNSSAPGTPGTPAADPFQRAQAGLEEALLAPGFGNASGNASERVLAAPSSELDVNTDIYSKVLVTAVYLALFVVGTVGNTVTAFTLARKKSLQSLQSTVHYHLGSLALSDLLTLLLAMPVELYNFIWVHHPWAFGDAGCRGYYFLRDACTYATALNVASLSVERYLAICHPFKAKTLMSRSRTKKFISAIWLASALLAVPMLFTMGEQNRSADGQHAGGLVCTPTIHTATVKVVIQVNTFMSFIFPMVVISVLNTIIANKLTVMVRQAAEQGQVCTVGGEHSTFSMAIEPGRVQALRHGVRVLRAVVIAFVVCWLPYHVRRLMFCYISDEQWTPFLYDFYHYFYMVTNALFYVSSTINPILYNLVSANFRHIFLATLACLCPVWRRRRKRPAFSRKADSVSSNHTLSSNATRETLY
MC4R antagonist: antagonists of human melanocortin 4 receptor (MC4R); P32245; MC4R-expressing cells, MTII-stimulated cAMP, LANCE TR-FRET; inhibition, % at 6.5 µM; actives 0.48% (n = 360,000); AID 540295;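 active means inhibition above its plate's cutoff, the mean of tested wells on that plate plus 3 SD, cut at about 29% in these data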
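Material: U2OS-MC4R stable cell line | Reagent: Melanotan II challenge after compound preincubation | Doses: One concentration, 6.5 µM nominal | Incubation: 30-min compound preincubation, 1-h Melanotan II challenge, 1-h detection, room temperature | Signal: TR-FRET cAMP assay | Replicates: One well per compound, no replicates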
MC4R barr agon: human MC4R agonism via beta-arrestin; P32245; U2OS MC4R beta-arrestin complementation, luminescence; percent of melanotan II response, DMSO zero; activation, % at 8.9 µM; actives 0.98% (n = 360,000); AID 540308;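 active means activation above a per-plate cutoff, the mean activation of sample wells on that plate plus 3 SD, cut at about 8% in these data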
aDG glyco up: increases alpha dystroglycan glycosylation; Pro5-aDG cells, alpha-DG glycosylation AlphaScreen (IIH6); 0% Pro5, 100% B10-LARGE cell signal; activation, % at 10 µM; actives 0.22% (n = 360,000);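 active means activation of at least 8% versus controls, or a plate z-score of at least 8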;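 further: Pro5 are CHO cells carrying HIG-tagged alpha-DG that lacks glycosylation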
aDG glyco conf: confirmation of alpha dystroglycan glycosylation activators; shares compounds with aDG glyco up; Pro5-aDG cells, alpha-DG glycosylation, IIH6 AlphaLISA; scaled to LARGE-overexpressing B10 cells as 100%; activation, % at 10 µM (by protocol); actives 17% (n = 600);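 active means activation of at least 7% in one or more replicates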;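 further: cells exposed to compound for two days before detection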
Numbers stand for hits; n = inactive; x = not tested or not shown. Rows were chosen to be rich in hits. Some 2.4% of all compounds tested hit in one or more screens of this group.

SMILES | TbMetRS inhib | TAG inh | NTR1 agonist | MC4R antagonist | MC4R barr agon | aDG glyco up | aDG glyco conf
CCc1nc2c(OCC(=O)N3CCOCC3)cccn2c1N(C)C(=O)COc1ccccc1 | n | n | x | n | n | n | x
CCc1ccc(C(=O)N/N=C/c2ccncc2)s1 | n | n | n | n | n | n | x
CCc1ccc(C2CC3C(CN2S(=O)(=O)c2ccc(C)cc2)[C@@H](O)C[C@@H](c2ccc(CC)cc2)N3S(=O)(=O)c2ccc(C)cc2)cc1 (some centres not stated) | n | x | x | x | x | n | x
CCSc1nnc(SCC(=O)c2c(N)n(C)c(=O)n(C)c2=O)s1 | n | n | n | n | n | 4.2 | n
CCCCNC(=O)C1(C)CCCCN1C(=O)c1ccc2c(c1)CCO2 (configuration not stated) | n | n | x | n | n | n | x
C=CCNC(=S)N/N=C/c1ccc(OCc2ccccc2Cl)cc1 | n | x | n | n | n | 6.5 | n
Cc1cccc(NC(=S)N(CCCN2CCCC2)Cc2cccn2Cc2ccc(Cl)cc2)c1 | n | n | n | n | n | 2.8 | 10.9
O=C(NCCc1c[nH]c2ccccc12)OC1CC2CC1[C@H]1CCCCN1C2=O (some centres not stated) | n | x | x | x | x | n | x
COc1cccc(-c2cc3nc(NCCN4CCCC4)n(C)c(=O)c3s2)c1 | n | n | x | n | n | n | x
O=C(CCc1ccccc1)NC(NC(=S)Nc1cccc(Cl)c1)C(Cl)(Cl)Cl (configuration not stated) | n | x | n | n | n | 7.2 | n
NC(=O)Cc1nc(-c2ccc(Br)cc2)cs1 | n | x | n | n | n | n | x
CCCCN(C)CCNC(=O)c1cc(-c2cccnc2)nc2ccc(S(=O)(=O)N3CCC(C)CC3)cc12 | n | x | n | n | n | 5.4 | 4.2
C=CCNCC(=O)N1N=C(c2ccc3ccccc3c2)CC1c1ccc(OC)cc1 (configuration not stated) | n | n | n | n | 8.9 | 5.8 | n
O=S1(=O)N[C@@H](Cc2ccccc2)COc2cccc(N3CCC[C@H]3CO)c21 | n | x | x | x | x | n | x
CCOc1cc(OCC)cc(C(=O)N2CCC[C@@H]2C(=O)N2CCC[C@@H]2C(=O)NCc2ccccc2Cl)c1 | n | x | x | x | x | n | x
O=C(OCc1ccccc1)N1CCC2CC1c1cc(Cl)ccc12 (configuration not stated) | n | n | x | n | n | 9.7 | n
CC(=O)Oc1ccc(N(C(C)=O)S(=O)(=O)c2ccc(C)cc2C)c2ccccc12 | n | x | n | n | n | 4.9 | n
c1ccc2c(N3CCCCCC3)nc(-c3ccncc3)nc2c1 | n | n | n | n | n | 7.0 | n
CC(C)C[C@H](NC(=O)c1[nH]cnc1C(=O)Nc1ccc(CNC(=O)OC(C)(C)C)cc1)C(=O)OC(C)(C)C | n | n | n | n | n | n | x
Cc1ccc(C)c(N2CCN(C(=O)Nc3ccc4c(c3)N(C)C(=O)CS4)CC2)c1 | n | n | n | n | n | 6.7 | n
O=C(Nc1ccc(OC(F)(F)F)cc1)c1ccc2nccnc2c1 | n | n | n | n | n | 5.5 | n
COc1ccc(NC(=O)c2cc(OC)c(OC)c(OC)c2)cn1 | n | x | n | n | n | 3.7 | n
CC(=O)Oc1c(Cl)cc(N(C(C)=O)S(=O)(=O)c2ccccc2)c2ccccc12 | n | n | n | n | n | 3.1 | 5.6
Cn1c(CC2C(=O)Nc3ccc(Br)cc32)nc2ccccc2c1=O (configuration not stated) | n | x | n | n | n | 5.2 | n
COc1ccc(-c2nc3c(Cl)cc(C(F)(F)F)cn3c2Cc2ccsc2)cc1OC | n | x | x | x | x | n | x
SMILES | TbMetRS inhib | TAG inh | NTR1 agonist | MC4R antagonist | MC4R barr agon | aDG glyco up | aDG glyco conf
Cc1ccc(S(=O)(=O)c2c(N)n(Cc3ccco3)c3nc4ccccc4nc23)cc1C | n | x | n | n | n | 39.8 | n
COc1ccccc1NC(=O)COC(=O)c1ccc([N+](=O)[O-])s1 | n | n | n | n | n | n | x
CCCc1nc2ccc(Cl)cn2c1Cc1ccccc1 | n | x | x | x | x | n | x
COCC(C)N=C1NN=C(c2cc(C)n(Cc3ccccc3Cl)c2C)CS1 (configuration not stated) | n | n | n | n | n | 5.6 | n
Cc1cccc(Nc2nc(N)nc(CN3CCN(c4ccc(F)cc4)CC3)n2)c1 | n | n | n | n | n | 11.8 | n
CCCn1c(N2CCN(CC(=O)c3c(C)n(C)c4ccccc34)CC2)nc2c1c(=O)[nH]c(=O)n2C | n | n | n | n | n | n | x
CN(C)CCCNC(=O)C[C@H]1C[C@H](C(=O)N2CCOCC2)[C@@]2(C)c3[nH]c4ccc(Cl)cc4c3CCN2C1=O | n | n | n | n | n | 5.2 | n
O=C(CN1CCN(S(=O)(=O)c2ccc(F)cc2)CC1)Nc1ccc(Cl)c(C(F)(F)F)c1 | n | n | n | n | n | 5.4 | n
COC(=O)[C@@]12C[C@@H](CC(=O)NCC3CCCCC3)C(=O)N(Cc3ccc4c(c3)OCO4)C1=CCC(C)(C)C2 | n | x | x | x | x | n | x
CSc1nc2ccc(NC(=O)CS(=O)(=O)c3ccccc3)cc2s1 | n | n | x | n | n | n | x
CC1Cc2ccccc2N1C(=O)CNCCCN(C)C (configuration not stated) | n | x | n | n | n | n | x
COC(=O)C1=CN(c2cccc(OCc3ccccc3)c2)C(N)=C(C#N)C1c1cccc(OC)c1OC (configuration not stated) | n | x | x | x | x | n | x
COc1cccc(CNC(=O)C(CC(C)C)NC(=O)c2ccccc2C)c1 (configuration not stated) | n | x | n | n | n | n | x
CN(C)C(=O)c1cn(-c2ccccc2)nc1-c1cccs1 | n | x | n | n | n | 61.6 | n
CCOC(=O)[C@]12CCCC=C1N(Cc1ccco1)C(=O)[C@H](CC(=O)NCC1CCCCC1)C2 | n | x | x | x | x | n | x
O=C(Nc1ccc(-n2cc(Cl)cn2)cc1)c1ccncc1 | n | n | n | n | n | 2.8 | n
Cc1ccc(NC(=O)c2cncc(Br)c2)c([N+](=O)[O-])c1 | n | x | n | n | n | 45 | n
Cc1cc(C(=O)Nc2cc(C)n(Cc3ccc(Cl)cc3)n2)no1 | n | x | n | n | n | n | x
COC(=O)CSc1cc(SCC(=O)OC)c(C#N)c(SCC(=O)OC)c1 | n | n | n | n | n | n | x
CCOc1ccc(NC(=O)c2ccc(F)c(S(=O)(=O)N3CCN(c4ccccn4)CC3)c2)cc1 | n | x | n | n | n | 5.0 | 2.1
C[C@H]1CN([C@@H](C)CO)C(=O)c2cc(Br)cnc2O[C@H]1CN(C)C(=O)Cc1ccccn1 | n | n | x | n | n | n | x
O=C(NCC(F)(F)F)c1[nH]c(C(F)(F)F)nc1-c1ccccc1 | n | x | x | x | x | n | x
CCCCc1nc2sc3c(SCCN(C)C)ncnc3c2c2c1CCC2 | n | n | n | n | n | n | x
COc1ccc(CC(=O)n2nc(-c3ccccc3)nc2NCc2ccco2)cc1 | n | n | n | n | n | n | x
